Results published in ChEMBL document CHEMBL3817728, “Synthesis, Evaluation, and Mechanism Study of Novel Indole-Chalcone Derivatives Exerting Effective Antitumor Activity Through Microtubule Destabilization in Vitro and in Vivo” (J Med Chem, 2016).
Active and inactive are the calls of the source. The rule behind the calls is not given here.

What was measured:
Mus musculus = experiment: Toxicity in BALB/c nude mouse xenografted with human A549 cells assessed as loss of body weight at 30 mg/kg, ip administered every other day for 1 month measured every other day post dose relative to vehicle-treated control; format: organism-based; conditions: in vivo
A549 [1] = experiment: Induction of apoptosis in human A549 cells assessed as late apoptotic cells at 10 nM after 48 hrs by annexin V-FITC/propidium iodide staining-based flow cytometric method (reference value: 0.01%); format: functional
[2] = Cytotoxicity against human HCT8/VCT cells assessed as growth inhibition after 48 hrs by MTT assay; format: functional, cell-based
Outline: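 Drug-resistant lines were tested by a 48 h MTT viability assay. IC50 was derived from dose-response curves and reported as mean ± SE of at least three independent experiments.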

A549 [3] = experiment: Disruption of mitochondrial membrane potential in human A549 cells at 1 to 10 nM after 24 hrs by JC1/Hoechst 33342 staining-based laser scanning confocal microscopy; format: functional, cell-based
Outline: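 After 24 h compound treatment, A549 cells were incubated with JC-1 for 30 min and visualized by laser scanning confocal microscopy.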

A549 [4] = experiment: Induction of apoptosis in human A549 cells assessed as viable cells at 1 nM after 24 hrs by annexin V-FITC/propidium iodide staining-based flow cytometric method (reference value: 98.9%); format: functional; conditions: A549, 24 h, read-out: Activity
Outline: (§1)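 A549 cells exposed 24 h or 48 h at indicated concentrations, then trypsinized, harvested and stained with Annexin V-FITC and PI; flow cytometry quadrants scored as necrotic (upper left), late apoptotic (upper right), live (bottom left) and early apoptotic (bottom right). Five independent experiments, representative shown.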

A549 [5] = experiment: Induction of apoptosis in human A549 cells assessed as early apoptotic cells at 1 nM after 48 hrs by annexin V-FITC/propidium iodide staining-based flow cytometric method (reference value: 1.95%); format: functional
A549 [6] = experiment: Induction of apoptosis in human A549 cells assessed as early apoptotic cells at 10 nM after 48 hrs by annexin V-FITC/propidium iodide staining-based flow cytometric method (reference value: 1.95%); format: functional
A549 [7] = experiment: Disruption of microtubule network in human A549 cells assessed as multipolarization of spindle at 10 nM after 24 hrs by Hoechst 33342 staining-based laser scanning confocal microscopic analysis; format: cell-based
Outline: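 A549 cells plated in confocal dishes and incubated with compound for 24 h. Cells were then fixed and stained, and microtubule and spindle organization was imaged by laser confocal microscopy. Experiments done five times; representative results shown.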

A549 [8] = experiment: Induction of apoptosis in human A549 cells assessed as late apoptotic cells at 1 nM after 24 hrs by annexin V-FITC/propidium iodide staining-based flow cytometric method (reference value: 0.01%); format: functional
HeLa = experiment: Cytotoxicity against human HeLa cells assessed as cell viability after 48 hrs by MTT assay; format: functional, cell-based
Outline: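 Cancer cell lines treated with compound for 48 h, and viability read by MTT assay. IC50 given as mean ± SD from at least three independent experiments.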

A549 [9] = experiment: Disruption of mitochondrial membrane potential in human A549 cells assessed as green fluorescence intensity at 3 nM after 24 hrs by JC1 staining-based flow cytometric method (reference value: 0.02%); format: functional
[10] = Selectivity ratio of IC50 for HLF to IC50 for human A549 cells; format: ADME, cell-based; conditions: HLF versus A549 cells, read-out: Ratio IC50
Outline: (§2)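 Selectivity ratio = IC50 in normal cells / IC50 in A549; IC50 values mean ± SE from dose-response curves of at least three independent experiments. HUVECs kept quiescent in endothelial cell medium with 0.5% fetal calf serum, no growth factor.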

Tubulin = Tubulin (Sus scrofa, UniProt P02554+P02550); experiment: Inhibition of porcine brain tubulin polymerization measured every 60 secs for 60 mins by DAPI staining-based fluorescence assay
A549 [11] = experiment: Induction of apoptosis in human A549 cells assessed as late apoptotic cells at 10 nM after 24 hrs by annexin V-FITC/propidium iodide staining-based flow cytometric method (reference value: 0.01%); format: functional
Tubulin (Sus scrofa) = Tubulin (Sus scrofa) (UniProt P02554+P02550); experiment: Inhibition of [3H]-colchicine binding to porcine brain tubulin at 5 uM relative to control
Outline: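 Competition with [3H]colchicine at 5 μM; test agents at 5 or 1 μM. Mean ± SD of at least three independent experiments.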

[12] = Cytotoxicity against human MCF10A cells assessed as growth inhibition after 48 hrs by MTT assay; format: cell-based; conditions: MCF-10A
Outline: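 Non-tumorigenic cells given 48 h compound exposure, and viability read by MTT. IC50 is mean ± SE from dose-response curves of at least three independent experiments. HUVECs were kept quiescent in endothelial cell medium with 0.5% fetal calf serum and no growth factor.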

A549 [13] = experiment: Disruption of mitochondrial membrane potential in human A549 cells assessed as green fluorescence intensity at 1 nM after 24 hrs by JC1 staining-based flow cytometric method (reference value: 0.02%); format: functional
A549 [14] = experiment: Induction of apoptosis in human A549 cells assessed as viable cells at 3 nM after 48 hrs by annexin V-FITC/propidium iodide staining-based flow cytometric method (reference value: 98.1%); format: functional; conditions: A549, 48 h, read-out: Activity; outline: as §1
A549 [15] = experiment: Induction of apoptosis in human A549 cells assessed as necrotic cells at 10 nM after 48 hrs by annexin V-FITC/propidium iodide staining-based flow cytometric method (reference value: 0.01%); format: functional
[16] = Metabolic stability in Sprague-Dawley rat liver microsomes assessed as compound remaining at 90 mins in presence of NADPH regenerating system by HPLC method; format: ADME; conditions: read-out: Stability
Outline: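 Test compound incubated with rat liver microsomes at 37 ℃ in buffer containing an NADPH regenerating system for the stated time. Remaining parent compound was quantified by HPLC.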

A549 [17] = experiment: Disruption of mitochondrial membrane potential in human A549 cells assessed as red fluorescence intensity at 10 nM after 24 hrs by JC1 staining-based flow cytometric method (reference value: 99.2%); format: functional
A549 [18] = experiment: Disruption of mitochondrial membrane potential in human A549 cells assessed as red fluorescence intensity at 3 nM after 24 hrs by JC1 staining-based flow cytometric method (reference value: 99.2%); format: functional
[19] = Half life in Sprague-Dawley rat liver microsomes in presence of NADPH regenerating system by HPLC method; format: ADME
Outline: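 Compound incubated with rat liver microsomes at 37 °C in buffer containing an NADPH regenerating system, sampled over time up to 3 h. Remaining parent compound was measured by HPLC and half-life derived.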

A549 [20] = experiment: Induction of apoptosis in human A549 cells assessed as late apoptotic cells at 3 nM after 48 hrs by annexin V-FITC/propidium iodide staining-based flow cytometric method (reference value: 0.01%); format: functional
[21] = Selectivity ratio of IC50 for human BJ cells to IC50 for human A549 cells; format: ADME, cell-based; conditions: BJ cells versus A549 cells, read-out: Ratio IC50; outline: as §2
A549 [22] = experiment: Induction of apoptosis in human A549 cells assessed as necrotic cells at 3 nM after 24 hrs by annexin V-FITC/propidium iodide staining-based flow cytometric method (reference value: 0.03%); format: functional
A549 [23] = experiment: Antitumor activity against human A549 cells xenografted in BALB/c nude mouse assessed as tumor growth inhibition at 30 mg/kg, ip administered every other day for 1 month measured every other day post dose relative to vehicle-treated control; format: functional; conditions: read-out: TGI

Sequence of Tubulin (Sus scrofa) (P02550 whole entry, looked up): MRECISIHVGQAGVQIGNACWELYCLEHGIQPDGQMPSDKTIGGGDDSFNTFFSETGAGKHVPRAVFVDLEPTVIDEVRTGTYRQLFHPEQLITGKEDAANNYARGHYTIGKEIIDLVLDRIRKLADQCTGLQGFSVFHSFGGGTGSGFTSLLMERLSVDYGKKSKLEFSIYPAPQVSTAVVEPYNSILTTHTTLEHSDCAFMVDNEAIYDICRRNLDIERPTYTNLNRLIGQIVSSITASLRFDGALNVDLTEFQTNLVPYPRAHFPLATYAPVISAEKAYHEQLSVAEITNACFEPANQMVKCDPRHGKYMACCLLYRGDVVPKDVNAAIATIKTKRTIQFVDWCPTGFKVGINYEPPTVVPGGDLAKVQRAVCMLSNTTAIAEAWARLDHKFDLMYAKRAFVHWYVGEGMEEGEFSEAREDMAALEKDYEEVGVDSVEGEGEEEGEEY
Sequence of Tubulin (Sus scrofa) (P02554 whole entry, looked up): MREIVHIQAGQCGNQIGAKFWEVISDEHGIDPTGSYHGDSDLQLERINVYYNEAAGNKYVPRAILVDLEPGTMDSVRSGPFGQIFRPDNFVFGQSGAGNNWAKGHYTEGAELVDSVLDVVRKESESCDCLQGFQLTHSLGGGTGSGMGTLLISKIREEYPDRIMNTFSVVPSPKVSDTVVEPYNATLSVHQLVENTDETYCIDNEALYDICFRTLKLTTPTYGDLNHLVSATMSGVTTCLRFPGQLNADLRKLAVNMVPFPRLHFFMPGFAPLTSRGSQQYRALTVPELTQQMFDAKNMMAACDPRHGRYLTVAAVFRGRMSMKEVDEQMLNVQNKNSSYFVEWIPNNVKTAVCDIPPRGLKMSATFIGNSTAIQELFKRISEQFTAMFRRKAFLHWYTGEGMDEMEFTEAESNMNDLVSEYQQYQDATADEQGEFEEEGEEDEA

Q: Which results are given for `COc1ccc2c(/C=C(\C)C(=O)c3cc(OC)c(OC)c(OC)c3)c[nH]c2c1`?
A: Activity (Mus musculus): Non-toxic; Activity (A549 [1]): 70.2%; IC50 [2]: 5 nM; Activity (A549 [3]): Active; viability at 0.001 µM (A549 [4]): 83.7%; Activity (A549 [5]): 18.9%; Activity (A549 [6]): 8.41%; Activity (A549 [7]): Active; Activity (A549 [8]): 2.12%; IC50 (HeLa): 7 nM; Activity (A549 [9]): 43.8%; selectivity ratio [10]: 1890; IC50 (Tubulin): 2680 nM; Activity (A549 [11]): 12.41%; inhibition (Tubulin (Sus scrofa)): 96%; IC50 [12]: 2670 nM; Activity (A549 [13]): 1.78%; viability at 0.003 µM (A549 [14]): 33.9%; Activity (A549 [15]): 8.38%; remaining at 1.5 h [16]: 73.7%; Activity (A549 [17]): 40.7%; Activity (A549 [18]): 53.9%; half-life [19]: 2.62 h; Activity (A549 [20]): 33.4%; selectivity ratio [21]: 2970; Activity (A549 [22]): 1.07%; inhibition in vivo at 30 mg/kg (A549 [23]): 66.1%
